Data published in ChEMBL document CHEMBL4673305, “Azodyrecins A-C: Azoxides from a Soil-Derived Streptomyces Species” (J Nat Prod, 2020).
Calls of active or inactive are those of the source. The rule behind the calls is not given here.

Experiments:
Vibrio anguillarum = experiment: Antimicrobial activity against Vibrio anguillarum 90-11-287 assessed as reduction in microbial growth after 24 hrs by agar well diffusion assay; type: functional, organism-based
Outline: (§1)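 Agar well diffusion on Instant Ocean agar (3% Instant Ocean, 3.33 g/L casamino acids, 4 g/L glucose, 10 g/L agar) seeded with pathogen. Wells 4 mm in diameter, 32-38 mm apart, each got 30 µL of a 100 µg/100 µL MeOH solution. Medium and MeOH wells were controls; the positive control was sterile-filtered supernatant of tropodithietic acid-producing Phaeobacter inhibens DSM17395. Incubated 24 h at 25 °C; inhibition zone diameter measured.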

HL-60 = experiment: Cytotoxicity against human HL-60 cells assessed as reduction in cell viability after 48 hrs by AlamarBlue assay; type: functional, cell-based
Outline: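 HL-60 cells grown at 37 °C, 5% CO2, seeded at 2 x 10⁵ cells/mL. Compound in DMSO was dispensed acoustically at 10 concentrations (top 10 µM, 1:2 dilutions). After 48 h, AlamarBlue was added for a further 5 h and fluorescence read (ex 544/em 590 nm). DMSO-only wells served as maximal growth; medium-only wells gave background correction.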

Candida albicans = experiment: Antifungal activity against Candida albicans IBT 654.38 assessed as reduction in microbial growth after 16 to 24 hrs by agar well diffusion assay; type: functional, organism-based; conditions: time 16-24 hrs, in the assay text read “paper disk diffusion assay” for “agar well diffusion assay”
Outline: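 Disk diffusion: a glucose–peptone agar base layer (pH 4.8) was inoculated with the yeast. 6 mm paper disks carried 80 µg compound applied in CH2Cl2 and were dried under sterile conditions before placing. Incubated 28 °C for 16–24 h; inhibition zone diameter measured.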

Staphylococcus aureus = experiment: Antimicrobial activity against Staphylococcus aureus 8325 assessed as reduction in microbial growth after 24 hrs by agar well diffusion assay; type: functional, organism-based; outline: as §1
[1] = Toxicity in Artemia salina assessed as mortality at 10 ug/ml after 24 hrs by Meyer method; conditions: at 10 µg/mL
Outline: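 Brine shrimp test after Meyer, modified. Artemia salina eggs were hatched in artificial seawater. Tubes held 30–40 nauplii in 4.95 mL seawater, plus 50 µL DMSO solution of compound (final 10 µg/mL). Elaiophylin was the positive control and DMSO alone the negative control. Mortality was scored after 24 h.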

Structure (SMILES) | Activity (Vibrio anguillarum) | IC50 (HL-60; hl-60) | Activity (Candida albicans) | Activity (Staphylococcus aureus) | mortality at 24 h, 10 ug/ml [1] | IC50 (HL-60; Homo sapiens, HL-60, 48 h, read-out: IC50)
COC(=O)[C@H](C)/N=[N+]([O-])/C=C\CCCCCCCCCC(C)C | inactive | Nd(Unstable) | inactive | inactive | 100% | –
COC(=O)[C@H](C)/N=[N+]([O-])/C=C/CCCCCCCCCC(C)C | inactive | – | – | inactive | – | –
CC[C@@H]1[C@@H](C)O[C@@](O)([C@@H](C)[C@H](O)[C@H](C)[C@H]2OC(=O)/C=C/C=C/[C@H](C)[C@@H]([C@@H](C)[C@@H](O)[C@H](C)[C@@]3(O)C[C@@H](O[C@H]4C[C@H](O)[C@H](O)[C@H](C)O4)[C@H](CC)[C@@H](C)O3)OC(=O)/C=C/C=C/[C@@H]2C)C[C@H]1O[C@H]1C[C@H](O)[C@H](O)[C@H](C)O1 | – | – | – | – | 78% | –
CCC(C)CCCCCCCCC/C=C\[N+]([O-])=N\[C@@H](C)C(=O)OC (some centres undefined) | – | – | – | – | – | 2.2 µM
